Here are results for ten molecules from ChEMBL document CHEMBL1128420, “Novel steroidal inhibitors of human cytochrome P45017 alpha (17 alpha-hydroxylase-C17,20-lyase): potential agents for the treatment of prostatic cancer” (J Med Chem, 1995).

In general, IC50 refers to the concentration that inhibits the measured activity by half. The low end stands for greater potency in that assay, the high end for weaker potency in that assay.

Experiment [1] addresses T1, Steroid 17-alpha-hydroxylase/17,20 lyase (Homo sapiens, UniProt P05093).
T1 sequence (P05093 whole entry): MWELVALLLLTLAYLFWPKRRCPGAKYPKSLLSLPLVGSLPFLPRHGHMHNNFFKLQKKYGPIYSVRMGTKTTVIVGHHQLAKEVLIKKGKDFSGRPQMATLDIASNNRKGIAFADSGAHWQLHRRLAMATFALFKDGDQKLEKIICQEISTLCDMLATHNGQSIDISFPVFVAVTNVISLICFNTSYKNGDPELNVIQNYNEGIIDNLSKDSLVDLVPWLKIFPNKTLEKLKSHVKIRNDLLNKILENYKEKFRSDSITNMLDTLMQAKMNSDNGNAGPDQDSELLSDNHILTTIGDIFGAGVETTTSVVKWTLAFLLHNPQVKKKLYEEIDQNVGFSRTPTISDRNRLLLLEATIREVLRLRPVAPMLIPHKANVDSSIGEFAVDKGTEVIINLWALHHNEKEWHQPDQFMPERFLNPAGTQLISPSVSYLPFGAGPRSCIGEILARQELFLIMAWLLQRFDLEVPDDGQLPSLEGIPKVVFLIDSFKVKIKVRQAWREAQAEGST
As to the kind of experiment: Ability to inhibit the Steroid 17-alpha-hydroxylase/17,20 lyase enzyme by 50%.

Experiment [2] deals with T2, Aromatase (Homo sapiens, UniProt P11511).
T2 sequence (P11511 whole entry): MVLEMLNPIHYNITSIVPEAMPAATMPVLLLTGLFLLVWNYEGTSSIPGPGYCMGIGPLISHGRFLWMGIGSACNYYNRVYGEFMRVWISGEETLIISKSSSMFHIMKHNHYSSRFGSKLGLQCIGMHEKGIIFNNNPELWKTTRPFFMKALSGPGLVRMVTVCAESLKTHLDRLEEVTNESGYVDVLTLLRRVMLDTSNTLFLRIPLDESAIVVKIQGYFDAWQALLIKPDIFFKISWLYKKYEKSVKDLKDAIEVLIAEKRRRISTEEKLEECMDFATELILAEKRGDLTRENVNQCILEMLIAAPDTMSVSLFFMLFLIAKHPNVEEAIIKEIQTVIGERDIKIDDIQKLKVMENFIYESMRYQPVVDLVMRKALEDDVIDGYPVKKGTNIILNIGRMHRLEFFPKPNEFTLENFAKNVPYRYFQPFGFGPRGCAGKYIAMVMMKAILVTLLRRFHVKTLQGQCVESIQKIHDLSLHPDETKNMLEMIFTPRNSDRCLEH
Kind of experiment: Inhibition of Cytochrome P450 19A1. The method in brief:
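Aromatase from the microsomal fraction of human placenta.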

Experiment [3] has as its target T1, Steroid 17-alpha-hydroxylase/17,20 lyase. Kind of experiment: Ability to inhibit the C17,20-lyase enzyme by 50% using 17-alpha-hydroxyprogesterone as substrate.
A short description of experiment [4]: Inhibition of Steroid 5-alpha-reductase. Also noted: species or system Homo sapiens. The method in brief: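 Testosterone 5α-reductase from human benign prostatic tissue.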

Bounds are passed on as bounds.

For the molecule `C[C@]12CC[C@H](O)CC1=CC[C@@H]1[C@@H]2CC[C@]2(C)C(c3ccncc3)=CC[C@@H]12`, the IC50 was 4000 nM in experiment [1], more than 20000 nM in experiment [2] and 1000 nM in experiment [3].

Take `C[C@]12CC[C@H](O)CC1=CC[C@@H]1[C@@H]2CC[C@]2(C)C(c3ccccn3)=CC[C@@H]12`: the IC50 in experiment [1] was 270 nM; in experiment [2] it was more than 20000 nM; in experiment [3] it was 76 nM.

Take `C[C@]12CCC(=O)C=C1CCC1C2C(=O)C[C@]2(C)C(c3cccnc3)=CCC12` (some centres not stated): the concentration for half-maximal inhibition (IC50) in experiment [1] was found to be 13 nM; in experiment [3] it was 2.9 nM.

As for `C[C@]12CCC(=O)C=C1CCC1C2CC[C@]2(C)C(c3cccnc3)=CCC12` (some centres not stated), the IC50 is 10000 nM in experiment [4] and 1800 nM in experiment [2].

`C[C@]12CCC(Oc3c(F)c(F)c(C(F)(F)F)c(F)c3F)=CC1=CCC1C2CC[C@]2(C)C(c3cccnc3)=CCC12` (some centres not stated): the IC50 in experiment [1] and in experiment [3] was more than 10000 nM throughout.

Consider `C[C@]12CCC(O)CC1=CCC1C2CC[C@]2(C)C(Cc3ccccn3)=CCC12` (some centres not stated), for which the IC50 in experiment [1] and in experiment [3] was more than 10000 nM throughout.

In the case of `C[C@]12CC[C@H](O)CC1=CCC1C2CC[C@@]2(C)C1CC[C@@H]2c1cccnc1` (some centres not stated), the IC50 in experiment [1] amounted to 47 nM; in experiment [3], 23 nM.

`C[C@]12CCC3C(CC[C@H]4CC(=O)CC[C@]34C)C1CC=C2c1cccnc1` (some centres not stated): the figures for the 50% inhibitory concentration (IC50) in experiment [1] and in experiment [3] were 4.7 nM and 3 nM, respectively.

Regarding `C[C@]12CCC3C(CC=C4C[C@@H](O)CC[C@@]43C)C1CCC2c1ccncc1` (single isomer, unassigned), the IC50 in experiment [1] is 160 nM; in experiment [3] it was 53 nM.

As to `C[C@]12CC[C@H](O)CC1=CC[C@@H]1[C@@H]2CC[C@]2(C)C(c3cccnc3)=CC[C@@H]12` [ABIRATERONE], the IC50 in experiment [4] was more than 50000 nM; in experiment [2], more than 20000 nM.
